Experimental data taken from ChEMBL document CHEMBL2157924, “Cyclobutane derivatives as novel nonpeptidic small molecule agonists of glucagon-like peptide-1 receptor” (J Med Chem, 2012).

How the values were obtained:
[1] = target: T1, Glucagon-like peptide 1 receptor (Rattus norvegicus) (UniProt P32301); test: Inhibition of [125I]Exendin (9-39) binding to rat GLP1R expressed in HEK293 cells; format: cell-based; design: concentration or dose not given beside the values; conditions: concentration not given here
T1 sequence (whole entry): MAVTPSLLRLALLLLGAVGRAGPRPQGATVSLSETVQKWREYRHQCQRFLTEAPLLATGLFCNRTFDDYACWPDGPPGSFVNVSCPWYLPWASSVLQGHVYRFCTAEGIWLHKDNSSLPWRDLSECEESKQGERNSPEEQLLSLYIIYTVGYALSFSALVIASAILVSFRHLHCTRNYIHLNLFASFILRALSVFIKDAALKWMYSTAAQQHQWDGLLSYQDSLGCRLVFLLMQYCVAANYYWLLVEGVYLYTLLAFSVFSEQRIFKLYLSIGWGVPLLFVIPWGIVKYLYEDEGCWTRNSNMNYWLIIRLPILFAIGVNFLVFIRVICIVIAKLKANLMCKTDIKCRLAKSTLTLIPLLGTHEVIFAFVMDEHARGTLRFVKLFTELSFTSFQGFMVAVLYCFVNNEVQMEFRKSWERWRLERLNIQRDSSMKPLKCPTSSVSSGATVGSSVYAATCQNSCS
How it was run: (§1)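 Membranes (17 μg protein) from HEK293 cells stably expressing rat GLP-1R were preincubated 5 h at 4 °C with FlashBlue beads (150 μg). Then 40 pM [125I]GLP-1(7−36) amide or [125I]Exendin(9−39) was added with aprotinin 2 μg/mL, leupeptin 100 μM and test compound at varied concentrations. Incubated overnight at 4 °C, then bound radioactivity counted. Mean ± SEM of two independent experiments.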

[2] = target: T1, Glucagon-like peptide 1 receptor (Rattus norvegicus); test: Inhibition of [125I]GLP1 (7-36) amide binding to rat GLP1R expressed in HEK293 cells relative to untreated control; format: cell-based; design: concentration or dose not given beside the values; conditions: concentration not given here; how it was run: as §1
[3] = target: T2, Glucagon-like peptide 1 receptor (Rattus norvegicus, UniProt P32301); test: Inhibition of [125I]GLP1 (7-36) amide binding to rat GLP1R expressed in HEK293 cells; format: cell-based; how it was run: as §1
T2 sequence (P32301 whole entry): T1 sequence (whole entry)

[4] = target: T2, Glucagon-like peptide 1 receptor; test: Agonist activity at rat GLP1R expressed in HEK293 cells assessed as stimulation of cAMP levels incubated for 6 hrs by multiple response element/cAMP response element (MRE/CRE)-driven reporter gene assay; format: functional, cell-based
How it was run: (§2)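 Stable HEK293 line co-expressing rat GLP-1R (pCMV-Tag2B) and a luciferase reporter with 3× MRE plus 1× CRE, seeded at 40000 cells/well and cultured overnight. Compounds in DMSO or GLP-1(7−37) were added for 6 h, then cells were lysed and luciferase read (Steady-Glo). The 10 nM GLP-1 maximum was taken as 100%. Mean ± SEM of two independent experiments; some values come from a single run.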

[5] = target: T1, Glucagon-like peptide 1 receptor (Rattus norvegicus); test: Agonist activity at rat GLP1R expressed in HEK293 cells assessed as stimulation of cAMP levels incubated for 6 hrs by multiple response element/cAMP response element (MRE/CRE)-driven reporter gene assay relative to 10 nM GLP1; format: functional, cell-based; how it was run: as §2

| Structure (SMILES) | inhibition [1] [%] | inhibition [2] [%] | IC50 [3] [µM] | EC50 [4] [µM] | Efficacy [5] [%] |
| --- | --- | --- | --- | --- | --- |
| COc1cc([C@H]2[C@](NC(=O)c3ccc(NC(=O)OC(C)(C)C)cc3)(C(=O)O)[C@@H](c3ccc(OC(=O)C45CC6CC(CC(C6)C4)C5)c(OC)c3)[C@]2(NC(=O)c2ccc(NC(=O)OC(C)(C)C)cc2)C(=O)O)ccc1OC(=O)C12CC3CC(CC(C3)C1)C2 | 63.5 | 75.8 | 3.6 | 2.15 | 86 |
| COc1cc([C@H]2[C@](NC(=O)c3ccc(NC(=O)C(C)C)cc3)(C(=O)O)[C@@H](c3ccc(OC(=O)C4CCC4)c(OC)c3)[C@]2(NC(=O)c2ccc(NC(=O)C(C)C)cc2)C(=O)O)ccc1OC(=O)C1CCC1 | 36.8 | 47.9 | 9.6 | 15.8 | 50.7 |
| CCCOc1ccc([C@H]2[C@](NC(=O)c3ccc(NC(=O)OC(C)(C)C)cc3)(C(=O)O)[C@@H](c3ccc(OCCC)cc3)[C@]2(NC(=O)c2ccc(NC(=O)OC(C)(C)C)cc2)C(=O)O)cc1 | < 15 | < 15 | > 20 | > 20 | < 15 |
| COc1cc([C@H]2C[C@]2(NC(=O)c2ccc(NC(=O)OC(C)(C)C)cc2)C(=O)O)ccc1OC(=O)c1cccs1 | < 15 | < 15 | > 20 | > 20 | < 15 |
| CC(C)(C)OC(=O)Nc1ccc(C(=O)N[C@]2(C(=O)O)[C@H](c3cccc(OCc4ccccc4)c3)[C@@](NC(=O)c3ccc(NC(=O)OC(C)(C)C)cc3)(C(=O)O)[C@@H]2c2cccc(OCc3ccccc3)c2)cc1 | < 15 | < 15 | > 20 | > 20 | < 15 |
| COc1cccc([C@H]2[C@](NC(=O)c3ccc(NC(=O)OC(C)(C)C)cc3)(C(=O)O)[C@@H](c3cccc(OC)c3)[C@]2(NC(=O)c2ccc(NC(=O)OC(C)(C)C)cc2)C(=O)O)c1 | < 15 | < 15 | > 20 | > 20 | < 15 |
| CCOc1cc([C@H]2[C@](NC(=O)c3ccc(NC(=O)OC(C)(C)C)cc3)(C(=O)O)[C@@H](c3ccc(OC(=O)c4cccs4)c(OCC)c3)[C@]2(NC(=O)c2ccc(NC(=O)OC(C)(C)C)cc2)C(=O)O)ccc1OC(=O)c1cccs1 | < 15 | 50.2 | 3.1 | 0.326 | 85.6 |
| COc1cc([C@H]2[C@](NC(=O)c3ccc(NC(=O)OC(C)(C)C)cc3)(C(=O)O)[C@@H](c3ccc(OCc4ccc(F)cc4)c(OC)c3)[C@]2(NC(=O)c2ccc(NC(=O)OC(C)(C)C)cc2)C(=O)O)ccc1OCc1ccc(F)cc1 | < 15 | < 15 | > 20 | > 20 | < 15 |
| COc1cc([C@H]2[C@](NC(=O)c3ccc(NC(=O)OC(C)(C)C)cc3)(C(=O)O)[C@@H](c3ccc(OC(=O)c4cccs4)c(OC)c3)[C@@]2(NC(=O)c2ccc(NC(=O)OC(C)(C)C)cc2)C(=O)O)ccc1OC(=O)c1cccs1 | 55.9 | 64.7 | 3.6 | > 20 | < 15 |
| COc1cc([C@H]2[C@](NC(=O)c3ccc(NC(=O)C(C)(C)C)cc3)(C(=O)O)[C@@H](c3ccc(OC(=O)c4cccs4)c(OC)c3)[C@]2(NC(=O)c2ccc(NC(=O)C(C)(C)C)cc2)C(=O)O)ccc1OC(=O)c1cccs1 | 33.4 | 47.6 | 0.5 | 1.11 | 60.8 |
| COc1cc([C@H]2[C@](NC(=O)c3ccc(NC(=O)OC(C)(C)C)cc3)(C(=O)O)[C@@H](c3ccc(OC(=O)c4cccs4)c(OC)c3)[C@]2(NC(=O)c2ccc(NC(=O)OC(C)(C)C)cc2)C(=O)O)ccc1OC(=O)c1cccs1 (stereo in doubt; 3) |  |  | 1.6 | 0.847 |  |
| COc1cc([C@H]2[C@](NC(=O)c3ccc(NC(=O)C4CCC4)cc3)(C(=O)O)[C@@H](c3ccc(OC(=O)c4cccs4)c(OC)c3)[C@]2(NC(=O)c2ccc(NC(=O)C3CCC3)cc2)C(=O)O)ccc1OC(=O)c1cccs1 | 45.6 | 53.6 | 1.2 | 0.749 | 87.5 |
| CNC(=S)Nc1ccc(C(=O)N[C@]2(C(=O)O)[C@H](c3ccc(OC(=O)c4cccs4)c(OC)c3)[C@@](NC(=O)c3ccc(NC(=S)NC)cc3)(C(=O)O)[C@@H]2c2ccc(OC(=O)c3cccs3)c(OC)c2)cc1 | 70.1 | 72.7 | 1.4 | 9.12 | 68 |
| CC(C)(C)OC(=O)Nc1ccc(C(=O)N[C@]2(C(=O)O)[C@H](c3ccccc3)[C@@](NC(=O)c3ccc(NC(=O)OC(C)(C)C)cc3)(C(=O)O)[C@@H]2c2ccccc2)cc1 | < 15 | < 15 | > 20 | > 20 | < 15 |
| CCC(=O)Nc1ccc(C(=O)N[C@]2(C(=O)O)[C@H](c3ccc(OC(=O)c4cccs4)c(OC)c3)[C@@](NC(=O)c3ccc(NC(=O)CC)cc3)(C(=O)O)[C@@H]2c2ccc(OC(=O)c3cccs3)c(OC)c2)cc1 | 36.1 | 75.2 | 4.9 | 0.696 | 48.4 |
| COc1cc([C@H]2[C@](NC(=O)c3ccc(NC(C)=O)cc3)(C(=O)O)[C@@H](c3ccc(OC(=O)c4cccs4)c(OC)c3)[C@]2(NC(=O)c2ccc(NC(C)=O)cc2)C(=O)O)ccc1OC(=O)c1cccs1 | 30.6 | 55.4 | 2.31 | 0.118 | 61.1 |
| COc1cc([C@H]2[C@](NC(=O)c3ccc(NC(=O)OC(C)(C)C)cc3)(C(=O)O)[C@@H](c3ccc(OC(=O)C(C)C)c(OC)c3)[C@]2(NC(=O)c2ccc(NC(=O)OC(C)(C)C)cc2)C(=O)O)ccc1OC(=O)C(C)C | 34.8 | 47.2 | 7.5 | 1.38 | 65 |
| COc1cc([C@H]2[C@](NC(=O)c3ccc(NC(=O)OC(C)(C)C)cc3)(C(=O)O)[C@@H](c3ccc(OC(=O)C4CCCCC4)c(OC)c3)[C@]2(NC(=O)c2ccc(NC(=O)OC(C)(C)C)cc2)C(=O)O)ccc1OC(=O)C1CCCCC1 | < 15 | < 15 | > 20 | > 20 | < 15 |
| CCOC(=O)CNC(=O)Nc1ccc(C(=O)N[C@]2(C(=O)O)[C@H](c3ccc(OC(=O)c4cccs4)c(OC)c3)[C@@](NC(=O)c3ccc(NC(=O)NCC(=O)OCC)cc3)(C(=O)O)[C@@H]2c2ccc(OC(=O)c3cccs3)c(OC)c2)cc1 | 37.9 | 43.8 | 4.3 | 4.5 | 33.7 |
| CCC(=O)Oc1ccc([C@H]2[C@](NC(=O)c3ccc(NC(=O)OC(C)(C)C)cc3)(C(=O)O)[C@@H](c3ccc(OC(=O)CC)c(OC)c3)[C@]2(NC(=O)c2ccc(NC(=O)OC(C)(C)C)cc2)C(=O)O)cc1OC | 68.3 | 86 | 2.7 | 2.5 | 91 |
| COc1cc([C@H]2[C@](NC(=O)c3ccc(NC(=O)OC(C)(C)C)cc3)(C(=O)O)[C@@H](c3ccc(OC(=O)c4cccs4)c(OC)c3)[C@]2(NC(=O)c2ccc(NC(=O)OC(C)(C)C)cc2)C(=O)O)ccc1OC(=O)c1cccs1 (stereo in doubt) |  |  | 0.6 | 0.371 |  |
| COc1cc([C@H]2[C@](NC(=O)c3ccc(NC(=O)C4CCCC4)cc3)(C(=O)O)[C@@H](c3ccc(OC(=O)c4cccs4)c(OC)c3)[C@@]2(NC(=O)c2ccc(NC(=O)C3CCCC3)cc2)C(=O)O)ccc1OC(=O)c1cccs1 | 37.9 | 39.3 | 0.3 | 0.657 | 35.9 |
| COc1cc([C@H]2[C@](NC(=O)c3ccc(NC(=O)CCl)cc3)(C(=O)O)[C@@H](c3ccc(OC(=O)c4cccs4)c(OC)c3)[C@]2(NC(=O)c2ccc(NC(=O)CCl)cc2)C(=O)O)ccc1OC(=O)c1cccs1 | 32.9 | 43.8 | 8.5 | 3.8 | 58 |
| COc1ccc([C@H]2[C@](NC(=O)c3ccc(NC(=O)OC(C)(C)C)cc3)(C(=O)O)[C@@H](c3ccc(OC)cc3)[C@]2(NC(=O)c2ccc(NC(=O)OC(C)(C)C)cc2)C(=O)O)cc1 | 2.4 | 7.45 |  | 9.4 | 7.5 |
